# Laboratory results published in ChEMBL document CHEMBL4251549, “Design, synthesis and biological evaluation of nitrogen-containing macrocyclic bisbibenzyl derivatives as potent anticancer agents by targeting the lysosome” (Eur J Med Chem, 2017).
# pIC50: −log10 of the molar value. Counter-ions that a name gives are not always drawn.
# Assays:
# Format in all cases: functional, cell-based
# [1] = test system: A549; experiment: Antiproliferative activity in human A549 cells after 48 hrs by MTT assay; details: A549, 48 h
# In short: (§1)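 Cells exposed to compound for 48 h. Viability read by MTT, with absorbance of the solubilised MTT product at 570 nm. IC50 derived from at least three independent experiments.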
# [2] = test system: MCF7; experiment: Antiproliferative activity in human MCF7 cells after 48 hrs by MTT assay; details: MCF7, 48 h; in short: as §1
# [3] = test system: K562; experiment: Antiproliferative activity in human K562 cells after 48 hrs by MTT assay; details: K562, 48 h; in short: as §1
Compound,pIC50 [1],pIC50 [2],pIC50 [3]
Oc1ccc2cc1Oc1ccc(cc1)CCc1ccc(CN3CCOCC3)c(O)c1-c1ccc(cc1O)CC2,< 4.70,< 4.70,< 4.70
CC(=O)Nc1cc2cc(c1OC(C)=O)Oc1ccc(cc1)CCc1cccc(OC(C)=O)c1-c1ccc(cc1OC(C)=O)CC2,< 4.70,< 4.70,< 4.70
Oc1cc2ccc1-c1c(ccc(CN3CCSCC3)c1O)CCc1ccc(cc1)Oc1cc(cc(CN3CCSCC3)c1O)CC2,4.99,5.03,5.08
c1cc2c(c(OCCN3CCCCC3)c1)-c1ccc(cc1OCCN1CCCCC1)CCc1ccc(OCCN3CCCCC3)c(c1)Oc1ccc(cc1)CC2,6.01,6.62,6.25
COc1cccc2c1C(=O)c1c(O)c3c(c(O)c1C2=O)C[C@@](O)(C(=O)CO)C[C@@H]3O[C@H]1C[C@H](N)[C@H](O)[C@H](C)O1 [DOXORUBICIN HYDROCHLORIDE],5.84,5.64,6.21
COc1ccc(N2CCN(Cc3cc4cc(c3O)Oc3ccc(cc3)CCc3ccc(CN5CCN(c6ccc(OC)cc6)CC5)c(O)c3-c3ccc(cc3O)CC4)CC2)cc1,< 4.70,< 4.70,< 4.70
Oc1cc2ccc1-c1c(ccc(CN3CCN(Cc4ccccc4)CC3)c1O)CCc1ccc(cc1)Oc1cc(cc(CN3CCN(Cc4ccccc4)CC3)c1O)CC2,< 4.70,< 4.70,< 4.70
CN(C)CCOc1cccc2c1-c1ccc(cc1O)CCc1ccc(O)c(c1)Oc1ccc(cc1)CC2,5.89,5.62,5.81
O=[N+]([O-])c1cc2cc(c1O)Oc1ccc(cc1)CCc1cccc(O)c1-c1ccc(cc1O)CC2,< 4.70,< 4.70,< 4.70
Oc1cc2ccc1-c1c(ccc(CN3CCCCC3)c1O)CCc1ccc(cc1)Oc1cc(cc(CN3CCCCC3)c1O)CC2,5.31,5.69,6.18
c1cc2c(c(OCCN3CCCC3)c1)-c1ccc(cc1OCCN1CCCC1)CCc1ccc(OCCN3CCCC3)c(c1)Oc1ccc(cc1)CC2,5.98,6.06,5.75
CN(C)Cc1cc2cc(c1O)Oc1ccc(cc1)CCc1ccc(CN(C)C)c(O)c1-c1ccc(cc1O)CC2,5.32,5.37,5.55
c1cc2c(c(OCCCN3CCCC3)c1)-c1ccc(cc1OCCCN1CCCC1)CCc1ccc(OCCCN3CCCC3)c(c1)Oc1ccc(cc1)CC2,5.78,5.67,5.67
COCCN(CCOC)Cc1cc2cc(c1O)Oc1ccc(cc1)CCc1ccc(CN(CCOC)CCOC)c(O)c1-c1ccc(cc1O)CC2,< 4.70,< 4.70,< 4.70
CCCCN(CCCC)Cc1cc2cc(c1O)Oc1ccc(cc1)CCc1ccc(CN(CCCC)CCCC)c(O)c1-c1ccc(cc1O)CC2,< 4.70,< 4.70,< 4.70
Oc1ccc2cc1Oc1ccc(cc1)CCc1cccc(OCCN3CCOCC3)c1-c1ccc(cc1O)CC2,5.13,5.30,5.00
COCCN(CCOC)Cc1ccc2c(c1O)-c1ccc(cc1O)CCc1ccc(O)c(c1)Oc1ccc(cc1)CC2,< 4.70,< 4.70,< 4.70
CN1CCN(Cc2ccc3c(c2O)-c2ccc(cc2O)CCc2ccc(O)c(c2)Oc2ccc(cc2)CC3)CC1,5.25,5.22,5.48
Oc1ccc2cc1Oc1ccc(cc1)CCc1cccc(OCCCN3CCCC3)c1-c1ccc(cc1O)CC2,5.34,5.43,5.53
c1cc2c(c(OCCN3CCCCCC3)c1)-c1ccc(cc1OCCN1CCCCCC1)CCc1ccc(OCCN3CCCCCC3)c(c1)Oc1ccc(cc1)CC2,6.28,6.18,6.59
CN1CCN(Cc2cc3cc(c2O)Oc2ccc(cc2)CCc2ccc(CN4CCN(C)CC4)c(O)c2-c2ccc(cc2O)CC3)CC1,5.67,5.54,5.48
CCN(CC)Cc1ccc2c(c1O)-c1ccc(cc1O)CCc1ccc(O)c(c1)Oc1ccc(cc1)CC2,5.24,5.12,5.10
CCN(CC)Cc1cc2cc(c1O)Oc1ccc(cc1)CCc1ccc(CN(CC)CC)c(O)c1-c1ccc(cc1O)CC2,5.42,5.98,5.73
CN(C)CCCOc1cccc2c1-c1ccc(cc1O)CCc1ccc(O)c(c1)Oc1ccc(cc1)CC2,5.70,5.49,5.58

Compound,pIC50 [1],pIC50 [2],pIC50 [3]
CC(C)(C)OC(=O)N1CCN(Cc2ccc3c(c2O)-c2ccc(cc2O)CCc2ccc(O)c(c2)Oc2ccc(cc2)CC3)CC1,< 4.70,< 4.70,< 4.70
c1cc2c(c(OCCN3CCOCC3)c1)-c1ccc(cc1OCCN1CCOCC1)CCc1ccc(OCCN3CCOCC3)c(c1)Oc1ccc(cc1)CC2,5.28,5.38,5.46
CC(=O)Nc1cc2cc(c1O)Oc1ccc(cc1)CCc1cccc(O)c1-c1ccc(cc1O)CC2,< 4.70,< 4.70,< 4.70
COc1ccc(N2CCN(Cc3ccc4c(c3O)-c3ccc(cc3O)CCc3ccc(O)c(c3)Oc3ccc(cc3)CC4)CC2)cc1,< 4.70,< 4.70,< 4.70
Oc1ccc2cc1Oc1ccc(cc1)CCc1ccc(CN3CCCCC3)c(O)c1-c1ccc(cc1O)CC2,5.15,5.29,5.23
Nc1cc2cc(c1O)Oc1ccc(cc1)CCc1cccc(O)c1-c1ccc(cc1O)CC2,< 4.70,< 4.70,< 4.70
CN(C)c1cc2cc(c1O)Oc1ccc(cc1)CCc1cccc(O)c1-c1ccc(cc1O)CC2,< 4.70,< 4.70,< 4.70
CN(CCO)Cc1cc2cc(c1O)Oc1ccc(cc1)CCc1ccc(CN(C)CCO)c(O)c1-c1ccc(cc1O)CC2,5.28,5.22,5.25
Oc1ccc2cc1Oc1ccc(cc1)CCc1cccc(OCCN3CCCCCC3)c1-c1ccc(cc1O)CC2,5.53,5.52,5.56
Oc1cc2ccc1-c1c(ccc(CN3CCOCC3)c1O)CCc1ccc(cc1)Oc1cc(cc(CN3CCOCC3)c1O)CC2,< 4.70,< 4.70,< 4.70
Oc1ccc2cc1Oc1ccc(cc1)CCc1cccc(OCCN3CCCCC3)c1-c1ccc(cc1O)CC2,5.67,5.60,5.64
CCN(CC)CCOc1ccc2cc1Oc1ccc(cc1)CCc1cccc(OCCN(CC)CC)c1-c1ccc(cc1OCCN(CC)CC)CC2,6.11,6.25,6.19
Oc1cc2ccc1-c1c(ccc(CN3CCC(O)CC3)c1O)CCc1ccc(cc1)Oc1cc(cc(CN3CCC(O)CC3)c1O)CC2,5.49,5.40,5.59
Oc1ccc2cc1Oc1ccc(cc1)CCc1ccc(CN3CCN(Cc4ccccc4)CC3)c(O)c1-c1ccc(cc1O)CC2,< 4.70,< 4.70,< 4.70
CCCCN(CCCC)Cc1ccc2c(c1O)-c1ccc(cc1O)CCc1ccc(O)c(c1)Oc1ccc(cc1)CC2,< 4.70,< 4.70,< 4.70
CCN(CC)CCOc1cccc2c1-c1ccc(cc1O)CCc1ccc(O)c(c1)Oc1ccc(cc1)CC2,5.73,5.56,5.65
Oc1ccc2cc1Oc1ccc(cc1)CCc1cccc(OCCN3CCCC3)c1-c1ccc(cc1O)CC2,5.69,5.62,5.65
CC(C)(C)OC(=O)N1CCN(Cc2cc3cc(c2O)Oc2ccc(cc2)CCc2ccc(CN4CCN(C(=O)OC(C)(C)C)CC4)c(O)c2-c2ccc(cc2O)CC3)CC1,< 4.70,< 4.70,< 4.70
CN(CCO)Cc1ccc2c(c1O)-c1ccc(cc1O)CCc1ccc(O)c(c1)Oc1ccc(cc1)CC2,5.04,5.08,5.04
Oc1ccc2cc1Oc1ccc(cc1)CCc1ccc(CN3CCCC3)c(O)c1-c1ccc(cc1O)CC2,5.65,5.62,5.32
Oc1ccc2cc1Oc1ccc(cc1)CCc1ccc(CN3CCC(O)CC3)c(O)c1-c1ccc(cc1O)CC2,5.24,5.04,5.15
CN(C)CCCOc1ccc2cc1Oc1ccc(cc1)CCc1cccc(OCCCN(C)C)c1-c1ccc(cc1OCCCN(C)C)CC2,5.84,5.52,5.60
Oc1ccc2cc1Oc1ccc(cc1)CCc1ccc(CN3CCSCC3)c(O)c1-c1ccc(cc1O)CC2,4.79,4.80,4.87
